In PMC11740949 (Bioconjugate Chemistry, 2024) one finds IC50 data, which are given here for one compound.

The test addresses T1, recombinant murine FAP (Mus musculus, UniProt P97321).
T1 sequence (P97321 1-761): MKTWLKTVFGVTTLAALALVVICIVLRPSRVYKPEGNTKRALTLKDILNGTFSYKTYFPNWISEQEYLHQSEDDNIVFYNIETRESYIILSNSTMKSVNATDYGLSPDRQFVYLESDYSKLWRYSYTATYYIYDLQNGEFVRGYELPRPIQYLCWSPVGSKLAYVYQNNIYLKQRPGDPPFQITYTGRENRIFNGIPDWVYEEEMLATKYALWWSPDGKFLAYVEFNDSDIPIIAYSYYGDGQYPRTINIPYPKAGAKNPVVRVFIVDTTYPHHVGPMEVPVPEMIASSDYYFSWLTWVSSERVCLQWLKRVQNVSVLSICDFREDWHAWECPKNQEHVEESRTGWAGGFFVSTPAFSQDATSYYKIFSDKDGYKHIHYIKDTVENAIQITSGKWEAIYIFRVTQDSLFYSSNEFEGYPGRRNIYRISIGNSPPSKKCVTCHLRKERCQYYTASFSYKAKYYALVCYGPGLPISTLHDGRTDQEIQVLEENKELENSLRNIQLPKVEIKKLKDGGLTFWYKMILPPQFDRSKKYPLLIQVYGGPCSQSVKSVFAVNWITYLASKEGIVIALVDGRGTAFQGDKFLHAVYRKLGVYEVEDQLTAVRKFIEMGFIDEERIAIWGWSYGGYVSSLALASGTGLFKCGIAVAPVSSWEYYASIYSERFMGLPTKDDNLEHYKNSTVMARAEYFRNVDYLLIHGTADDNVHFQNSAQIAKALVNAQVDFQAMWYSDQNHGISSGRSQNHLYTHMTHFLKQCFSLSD
Description: FAP inhibition assay with fluorogenic substrate Z-Gly-Pro-AMC. The test is classed as biochemical. To be noted: three-parameter fit. The method in brief:
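Recombinant mouse FAP at 0.01 μg/100 μL in 50 mM Tris, 1.0 M NaCl, 0.1% BSA (w/v), pH 7.5. Test compound was serially diluted 1:5 (10 pM–10 μM) and preincubated with the enzyme for 30 min at 37 °C. Z-Gly-Pro-AMC was then added (10 μL of a 100 μM solution) for 60 min at 37 °C, and fluorescence was read at Ex 380/Em 460. Activity was scaled to no-inhibitor and no-enzyme wells, and IC50 came from a three-parameter inhibitor-vs-response fit.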

A word on the IC50: it is the point on the concentration scale where inhibition reaches its midpoint. Regarding `N#C[C@@H]1CC(F)(F)CN1C(=O)CNC(=O)c1ccnc2ccc(OCCCN3CCN(C(=O)CN4CCN(CC(=O)O)CCN(CC(=O)O)CCN(CC(=O)O)CC4)CC3)cc12` [FAPi-4], the IC50 was found to be 590 pM.
